# Compound activity (PubChem)
# Most compounds without a hit are left out; they make up all but 2.6% or so of the library.
# SENP8 block-1: SENP8 protease inhibition. inhibition, % at 10 µM. AID 2540. Q96LD8. actives 1.2% (n = 330,000). purified SENP8, Z-RLRGG-aminoluciferin cleavage, luminescence; in the data active = inhibition above about 50%
# SENP8 block-2: blocks human SENP8 cleavage of Nedd8 substrate | inhibition, % at 20 µM | Q96LD8 | recombinant SENP8, Nedd8 substrate fluorescence | actives 0.64% (n = 360,000) | AID 602440; in the data active = inhibition mostly above about 40%, no sharp cut-off; inactive = mostly below about 27%
# Platelet DG rel: platelet dense granule release activity. human platelet-rich plasma, SFLLRN dense granule ATP release, luminescence. inhibition, %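 (compounds screened at 7.5 µM in platelet-rich plasma)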. actives 0.22% (n = 300,000);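 active = mean replicate score, as percent of positive control, at or above 50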
# SENP6 block: SENP6 protease inhibition; inhibition, % at 10 µM; AID 2599; Q9GZR1; actives 1.8% (n = 330,000); Recombinant SENP6 catalytic domain, aminoluciferin luminescence;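 active = inhibition above about 50% at the single tested dose, limit read from the data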;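 also: plate controls were DMSO wells with enzyme for no effect and DMSO wells lacking enzyme for full effect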
# Target sequence (Q9GZR1 628-1112 limits assumed): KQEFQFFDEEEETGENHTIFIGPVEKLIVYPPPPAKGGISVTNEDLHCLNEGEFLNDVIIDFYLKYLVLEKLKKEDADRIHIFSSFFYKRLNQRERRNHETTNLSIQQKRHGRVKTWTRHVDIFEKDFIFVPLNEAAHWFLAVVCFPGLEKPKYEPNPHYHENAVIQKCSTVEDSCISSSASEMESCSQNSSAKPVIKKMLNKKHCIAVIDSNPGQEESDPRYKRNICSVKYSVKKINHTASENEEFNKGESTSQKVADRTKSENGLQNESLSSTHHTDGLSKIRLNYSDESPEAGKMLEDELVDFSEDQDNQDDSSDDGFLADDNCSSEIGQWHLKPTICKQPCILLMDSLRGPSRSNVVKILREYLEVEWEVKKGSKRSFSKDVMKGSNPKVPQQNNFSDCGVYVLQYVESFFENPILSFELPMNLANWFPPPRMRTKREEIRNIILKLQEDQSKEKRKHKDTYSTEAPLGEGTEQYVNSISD
# SENP7 inh: SENP7 protease inhibition | inhibition, % at 5 µM | AID 434973 | actives 1.5% (n = 330,000) | recombinant SENP7, Z-RLRGG-aminoluciferin luminescence, 40 min;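 active = inhibition above about 50% at the single test dose, limit read from the data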;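 also: plate controls were DMSO with enzyme for no effect and no enzyme buffer wells for full effect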
# SENP1 inh: SENP1 (human) catalytic domain inhibition | recombinant SENP1 catalytic domain, CyPet-SUMO1-YPet FRET cleavage | AID 624204 | Q9P0U3 | inhibition, % at 10 µM | actives 0.21% (n = 360,000);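 active = inhibition at least 30% at 10 µM, raw YFP signal under a set limit, fluorescence ratio 0.5 to 1.5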;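 also: 0% = enzyme with DMSO and 100% = no enzyme wells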
#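 system = hSENP1 catalytic domain, recombinant | reagent = SFCypet-SUMO1-SFYpet substrate at 25 nM | doses = one dose per compound, 10 µM, 0.5% DMSO | incubation = enzyme reaction for 50 min at room temperature, dark | measured by = FRET, CFP and YFP emission | controls = no-enzyme low, enzyme-DMSO high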
# The depositor's hits bear a star; . = not tested or not shown.
SMILES,SENP8 block-1,SENP8 block-2,Platelet DG rel,SENP6 block,SENP7 inh,SENP1 inh
O=C(NCc1nc(-c2ccc(Cl)cc2)no1)c1ccco1,-7.5,-1.0,11.9,-2.0,2.6,-1.7
O=C(O)CC1(CC(=O)NCc2ccc(F)cc2)CCCCC1,5.9,9.3,.,17.6,-7.0,0.7
Fc1ccc(Nc2nc3ccccc3s2)cc1,20.2,7.4,1.5,33.9,43.5,0.3
CCOC(=O)C1CCCN(C(=O)c2ccc3[nH]c4c(c3c2)CC(C)CC4)C1 (centres undefined),-4.4,-34.4,.,-14.0,-6.5,-63.4
CC1CC(=O)c2c(cc3c(-c4c(O)cc(O)c5c(O)c6c(cc45)OC(C)CC6=O)c(O)cc(O)c3c2O)O1 (centres undefined),22.1,71.2*,4.9,41.0,25.8,69.7*
Cc1nnc(-c2ccccc2)o1,8.7,4.3,-1.4,-10.1,-7.3,0.9
Cc1c(C(=O)N2CCCC2)sc(NC(=O)c2ccc(Cl)cc2)c1C#N,0.9,-34.2,58.2*,10.6,5.1,-48.5
O=C(NC1CCCCC1)C1c2ccccc2OCC(=O)N1CC(F)(F)F (centres undefined),.,7.5,.,.,.,2.4
Cc1cccc(C)c1NC(=O)CSc1nnc(-c2ccco2)c(-c2ccco2)n1,11.9,60.5*,3.4,8.4,-5.2,14.0
C=CCOc1c(Br)cc(/C=C2/C(=O)ON=C2C)cc1OC,-2.6,31.8*,-6.7,8.3,1.3,1.9
Cc1cccc2cc3c(N)c(C(=O)N4CCOCC4)sc3nc12,-3.6,-37.1,4.5,-23.2,-0.2,41.6*
CCn1c2ccccc2nc2cc3c(cc21)c(Cl)c(=O)c1ccccc13,.,80.8*,.,.,.,1.2
O/C=c1\ccc2cccc3nc(C(F)(F)F)nc1c23,14.7,45.6*,2.6,15.3,3.0,-22.5
O=C1C2ON(c3ccc(Br)cc3)C(c3cccnc3)C2C(=O)N1C1CCCCC1 (centres undefined),3.3,21.9,2.4,9.3,1.4,1.5
CCCC(=O)NC(c1ccco1)c1cc([N+](=O)[O-])c2cccnc2c1O (centres undefined),5.8,53.3*,1.1,15.3,7.3,2.3
CC(C)COC(=O)C1[C@H]2C(=O)N(Cc3cccs3)C[C@]23C=C[C@H]1O3 (some centres undefined),-1.6,10.6,14.4,-2.3,1.3,1.5
COc1cc(NS(=O)(=O)c2ccc(C)cc2)c2c(c1N)C(=O)c1ccccc1C2=O,.,41.4*,.,.,.,18.0
COc1cc(C2C(C#N)=C(N)Oc3n[nH]c(C)c32)cc2c1OCO2 (centres undefined),5.8,22.6,-0.3,5.1,3.4,-5.6
Nc1ccccc1-c1ccccc1N,-4.0,-240.0,-4.4,-0.6,0.2,0.4
CCOC(=O)CNS(=O)(=O)c1cc(-c2n[nH]c(=O)c3ccccc23)ccc1C,.,23.1,51.3*,.,.,0.5
O=C(c1cc2c(s1)CCCC2)n1cccn1,28.3,7.5,-0.7,57.7*,63.5*,8.5
NC1=C(Br)C(=O)c2ncccc2C1=O,.,96.5*,.,.,.,0.5
O=C(O)c1ccc(NS(=O)(=O)c2ccc3c(c2)C(=O)c2ccccc2C3=O)cc1,-4.8,22.5,0.3,5.7,-2.9,4.4
Cc1ccc(NC(=O)CSc2nnc(-c3ccco3)c(-c3ccco3)n2)cc1,7.3,27.0,1.6,-2.3,15.3,9.0
CC(OC(=O)CNC(=O)C12CC3CC(CC(C3)C1)C2)C(=O)Nc1ccc(N2CCOCC2)cc1 (centres undefined),3.6,35.1,84.9*,-2.2,-0.9,0.7
SMILES,SENP8 block-1,SENP8 block-2,Platelet DG rel,SENP6 block,SENP7 inh,SENP1 inh
Cc1ccc(OCCOC(=O)c2sc(=S)n(C)c2C)cc1,-2.6,11.1,-1.9,-2.6,8.6,-0.2
COC(=O)c1ccccc1N=Nc1c(C)noc1C,-1.0,27.3,-3.4,-0.1,5.3,1.9
COC(=O)N=Nc1c(O)n(Cc2ccccc2)c2ccccc12,-5.2,25.1,-3.6,-7.7,1.4,-0.3
O=c1[nH]c(S)c(/C=C2\C=Nc3ccccc32)s1,11.2,51.7*,-0.1,24.8,10.6,8.7
CCOC(=O)C1=C(Cc2ccc(OC)cc2)C(=O)c2ccccc2C1=O,.,-304.1,.,.,.,40.3*
CC(=O)Oc1cc2cccc(OC(C)=O)c(=O)c2c(OC(C)=O)c1OC(C)=O,0.9,44.5*,4.2,16.6,-5.3,4.1
Cc1nn(CC(=O)NCCCN2CCN(C)CC2)c(=O)c2cc(-c3ccccc3)nn12,8.2,10.2,-18.0,4.9,-2.6,1.2
O=C(Nc1ccccc1)Nc1ccc2nnsc2c1,42.3,-3.8,7.2,54.1*,62.8*,-0.9
CN=C1S/C(=C\c2ccc(Cl)cc2)C(=O)N1C,28.2,3.1,-1.0,36.6,18.0,1.6
O=C1CCN(N=Nc2cccc(Cl)c2)N1,-4.6,.,52.8*,-22.7,-8.4,.
O=C(NCCNc1ccc2ccccc2c1)c1cccn2c(=O)c3sccc3nc12,22.7,.,-3.3,56.3*,23.0,.
O=C(CNC(=O)c1cccnc1)N=Nc1c(O)[nH]c2c(Br)cc(Br)cc12,-4.3,44.3*,0.7,8.8,10.6,0.7
Cc1cc(C)c(S(=O)(=O)/N=C2\C=C(Nc3ccc(C(=O)O)cc3)C(=O)c3ccccc32)c(C)c1,88.2*,56.9*,5.3,89.1*,42.4,-0.9
CC(=O)Nc1ccc(C(=O)N(C)c2ccccc2)cc1,-6.9,1.3,77.0*,-4.6,-1.8,2.0
COC1=C(C)C(=O)C2=C(C1=O)C1C3CC4=C(C(=O)C(OC)=C(C)C4=O)C(CNC(=O)C(C)=O)N3C(C#N)C(C2)N1C (centres undefined),.,54.9*,.,.,.,2.6
COCc1cc(C)nc(SCC[N+](C)(C)CC(=O)Nc2ccccc2)c1C#N,-6.2,8.6,19.4,4.0,-3.2,-0.2
CC(=O)Nc1ccc(/C=C/c2ccc3cccc([N+](=O)[O-])c3n2)cc1,-6.4,25.4,1.0,10.6,9.4,8.1
O=C(/C=C/c1cccs1)N1CCN(c2ccccc2F)CC1,-0.1,6.9,23.5,-6.6,6.1,0.6
O=C(Nc1ccc(N2CCOCC2)c2nonc12)C1CCCC1,23.6,35.1,2.7,48.8,23.6,4.6
CN1CCN(C(=O)C[C@@H]2C=C[C@H](NS(=O)(=O)c3cccc(F)c3)[C@@H](CO)O2)CC1,.,16.5,.,.,.,3.8
CC(=O)n1c2ccccc2c2nc(NC(C)C)sc21,7.9,34.9,-4.2,14.6,11.3,1.5
COC(=O)CCCNc1ncccc1[N+](=O)[O-],-14.2,6.9,-2.8,-2.5,-7.6,0.3
O=C(N/N=C/c1cc([N+](=O)[O-])ccc1O)c1ccncc1,1.4,-2.0,3.3,23.3,41.1,-84.6
